Experimental data as given in paper PMC10286757 (Chemmedchem, 2022).

Legend:
[1] = system: Plasmodium falciparum strain 3D7; experiment: parasite lactate dehydrogenase; type: cell-based; settings: for viability at 20 µM / IC50: Plasmodium falciparum, 3D7, 48 h; for viability at 20 µM: read-out: Pf 3D7 % cell viability at 20 μM; for antiplasmodial activity in vitro (in words): Pf 3D7, pLDH assay, low micromolar range; for IC50: read-out: Pf 3D7 IC50
PfCDPK4 = target: T1, PfCDPK4 (Plasmodium falciparum, UniProt Q8IBS5); experiment: Kinase Glo luciferase enzyme activity assay, recombinant PfCDPK4; type: biochemical
T1 sequence (Q8IBS5 1-528): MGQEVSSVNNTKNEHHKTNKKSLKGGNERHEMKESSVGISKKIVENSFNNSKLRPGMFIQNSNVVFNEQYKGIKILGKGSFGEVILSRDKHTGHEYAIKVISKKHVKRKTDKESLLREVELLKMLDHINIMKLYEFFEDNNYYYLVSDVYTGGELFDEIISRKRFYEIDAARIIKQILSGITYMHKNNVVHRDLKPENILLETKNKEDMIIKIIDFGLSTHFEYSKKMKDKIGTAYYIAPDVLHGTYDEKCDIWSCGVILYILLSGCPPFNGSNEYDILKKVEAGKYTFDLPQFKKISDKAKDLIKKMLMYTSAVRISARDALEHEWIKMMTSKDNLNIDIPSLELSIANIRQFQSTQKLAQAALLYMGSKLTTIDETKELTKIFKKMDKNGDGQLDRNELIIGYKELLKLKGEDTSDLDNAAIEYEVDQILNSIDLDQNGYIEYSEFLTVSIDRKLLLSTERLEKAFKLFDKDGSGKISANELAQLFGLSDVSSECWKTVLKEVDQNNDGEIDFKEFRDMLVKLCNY
How it was run: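 Recombinant PfCDPK4 was expressed in Rosetta E. coli at 20 °C by auto-induction, then purified by IMAC and size exclusion. The enzyme was used at 180 nM with 40 μM Syntide-2 and serial inhibitor dilutions in 20 mM HEPES pH 7.5, 0.1 % BSA, 10 mM MgCl2, ±1 mM CaCl2, 1 mM EGTA. Reactions were started with 10 μM ATP and run 90 min at 30 °C. Remaining ATP was read by Kinase-Glo luminescence, with positive and DMSO controls on each plate.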

[2] = HeLa cell cytotoxicity assay; type: cell-based; settings: human, HeLa cells
How it was run: (§1)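 HeLa cells were seeded at 2×10^4 per well in DMEM with 10 % FBS, 2 mM L-glutamine and antibiotics, then held overnight at 37 °C in 5 % CO2. Test compound was added to a final 20 μM for 48 h. Resazurin was then added to a final 50 μM for 4 h, and resorufin fluorescence was read at Ex560/Em590. Cell-free background was subtracted and results expressed as % viability against untreated wells.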

HeLa cells = experiment: HeLa cell cytotoxicity assay; type: cell-based; settings: single concentration 20 μM
How it was run: as §1

Work on `COc1ccc(-c2cn(CCC3CCN(C(=O)OC(C)(C)C)CC3)c3ncnc(N)c23)cc1OC` [2 l, tert ‐Butyl 4‐{2‐[4‐amino‐5‐(3,4‐dimethoxyphenyl)‐7H‐pyrrolo[2,3‐d]pyrimidin‐7‐yl]ethyl}piperidine‐1‐carboxylate] yielded a viability at 20 µM [1] of 66.8 ± 3.9%, an IC50 (PfCDPK4) of over 2 µM and a viability at 48 h, 20 µM [2] of 82.4 ± 1.4%.

With `COc1ccc(-c2cn(CC3CC3)c3ncnc(N)c23)cc1OC` [2 e, 7‐(Cyclopropylmethyl)‐5‐(3,4‐dimethoxyphenyl)‐7H‐pyrrolo[2,3‐d]pyrimidin‐4‐amine] the viability at 20 µM [1] was 110 ± 10.9%, the IC50 (PfCDPK4) was over 2 µM and the viability at 48 h, 20 µM [2] was 88.8 ± 0.7%.

For `CCOc1ccc2cc(-c3cn(CCN4CCOCC4)c4ncnc(N)c34)ccc2c1` [2 m, 5‐(2‐Ethoxynaphthalen‐6‐yl)‐7‐(2‐morpholinoethyl)‐7H‐pyrrolo[2,3‐d]pyrimidin‐4‐amine], the “antiplasmodial activity in vitro (in words)” value (shortened to “antiplasmodial activity”) [1] was “moderate antiplasmodial activity”, the viability at 20 µM [1] was 12 ± 2.6% and the IC50 [1] was 8.2 ± 3.1 µM. The viability at 48 h, 20 µM [2] was 47 ± 7% and the “cytotoxicity in vitro in HeLa cell assay (in words)” value (HeLa cells) was “moderate cytotoxicity”.

In the case of `COc1ccccc1-c1cn(CC2CCN(C(C)=O)CC2)c2ncnc(N)c12` [2 i, 1‐{4‐[(4‐Amino‐5‐(2‐methoxyphenyl)‐7H‐pyrrolo[2,3‐d]pyrimidin‐7‐yl)methyl]piperidin‐1‐yl}ethanone], the viability at 20 µM [1] is reported as 121 ± 8.6%, the IC50 (PfCDPK4) is reported as over 2 µM and the viability at 48 h, 20 µM [2] is reported as 93.3 ± 3.2%.

Work on `COc1ccccc1-c1cn(CC2CC2)c2ncnc(N)c12` [2 d, 7‐(Cyclopropylmethyl)‐5‐(2‐methoxyphenyl)‐7H‐pyrrolo[2,3‐d]pyrimidin‐4‐amine] yielded a viability at 20 µM [1] of 107 ± 6%, an IC50 (PfCDPK4) of over 2 µM and a viability at 48 h, 20 µM [2] of 63.8 ± 1.5%.

Molecule `COc1ccc(-c2cn(CCN3CCOCC3)c3ncnc(N)c23)cc1OC` [2 o, 5‐(3,4‐Dimethoxyphenyl)‐7‐(2‐morpholinoethyl)‐7H‐pyrrolo[2,3‐d]pyrimidin‐4‐amine] has a viability at 20 µM [1] of 57 ± 6.6%, an IC50 (PfCDPK4) of over 2 µM and a viability at 48 h, 20 µM [2] of 88 ± 11.8%.

With `CCOc1ccc2cc(-c3cn(CC4CCN(C(C)=O)CC4)c4ncnc(N)c34)ccc2c1` [2 g, 1‐{4‐[(4‐Amino‐5‐(2‐ethoxynaphthalen‐6‐yl)‐7H‐pyrrolo[2,3‐d]pyrimidin‐7‐yl)methyl]piperidin‐1‐yl}ethanone] the “antiplasmodial activity” value [1] was “moderate antiplasmodial activity”, the viability at 20 µM [1] was 9.3 ± 1.6% and the IC50 [1] was 14.2 ± 1.7 µM. It also gave an IC50 (PfCDPK4) of 0.53 ± 0.185 µM and a viability at 48 h, 20 µM [2] of 92.8 ± 5.7%.

For `COc1ccccc1-c1cn(CCN2CCOCC2)c2ncnc(N)c12` [2 n, 5‐(2‐Methoxyphenyl)‐7‐(2‐morpholinoethyl)‐7H‐pyrrolo[2,3‐d]pyrimidin‐4‐amine], the viability at 20 µM [1] was 95 ± 1%, the IC50 (PfCDPK4) was over 2 µM and the viability at 48 h, 20 µM [2] was 112 ± 2.8%.

Molecule `COc1ccccc1-c1cn(CCC2CCN(C(=O)OC(C)(C)C)CC2)c2ncnc(N)c12` [2 k, tert ‐Butyl 4‐{2‐[4‐amino‐5‐(2‐methoxyphenyl)‐7H‐pyrrolo[2,3‐d]pyrimidin‐7‐yl]ethyl}piperidine‐1‐carboxylate] has a viability at 20 µM [1] of 62 ± 2.1% and a viability at 48 h, 20 µM [2] of 78.9 ± 0.1%.

For `COc1ccc2cc(-c3cn(CC4CC4)c4ncnc(N)c34)ccc2c1` [2 a, 7‐(Cyclopropylmethyl)‐5‐(2‐methoxynaphthalen‐6‐yl)‐7H‐pyrrolo[2,3‐d]pyrimidin‐4‐amine], the viability at 20 µM [1] was 103 ± 8% and the viability at 48 h, 20 µM [2] was 93.6 ± 7.1%.

`CCOCCOc1ccc2cc(-c3cn(CC4CCN(C(C)=O)CC4)c4ncnc(N)c34)ccc2c1` [2 h, 1‐{4‐{[5‐(2‐(2‐Ethoxyethoxy)naphthalen‐6‐yl)‐4‐amino‐7H‐pyrrolo[2,3‐d]pyrimidin‐7‐yl]methyl}piperidin‐1‐yl}ethanone] showed a viability at 20 µM [1] of 62.2 ± 9%, an IC50 (PfCDPK4) of over 2 µM and a viability at 48 h, 20 µM [2] of 94.4 ± 9.3%.

Molecule `CCN(CC)CCCC(C)Nc1ccnc2cc(Cl)ccc12` (stereo not shown) [Chloroquine, reference compound] has an IC50 [1] of 0.015 µM.

In the case of `COc1ccc(-c2cn(CC3CCN(C(C)=O)CC3)c3ncnc(N)c23)cc1OC` [2 j, 1‐{4‐[(4‐Amino‐5‐(3,4‐dimethoxyphenyl)‐7H‐pyrrolo[2,3‐d]pyrimidin‐7‐yl)methyl]piperidin‐1‐yl}ethanone], the “antiplasmodial activity” value [1] is reported as “moderate antiplasmodial activity”, the viability at 20 µM [1] is reported as 2.8 ± 3.9% and the IC50 [1] is reported as 12.1 ± 11.4 µM. It also gave an IC50 (PfCDPK4) of over 2 µM and a viability at 48 h, 20 µM [2] of 79.3 ± 0.8%.

`COc1ccc2cc(-c3cn(CC4CCN(C(C)=O)CC4)c4ncnc(N)c34)ccc2c1` [2 f, 1‐{4‐[(4‐Amino‐5‐(2‐methoxynaphthalen‐6‐yl)‐7H‐pyrrolo[2,3‐d]pyrimidin‐7‐yl)methyl]piperidin‐1‐yl}ethanone] gave a viability at 20 µM [1] of 35.3 ± 2.2%, an IC50 (PfCDPK4) of 0.21 ± 0.068 µM and a viability at 48 h, 20 µM [2] of 92.1 ± 3.1%.

With `CCOc1ccc2cc(-c3cn(CC4CC4)c4ncnc(N)c34)ccc2c1` [2 b, 7‐(Cyclopropylmethyl)‐5‐(2‐ethoxynaphthalen‐6‐yl)‐7H‐pyrrolo[2,3‐d]pyrimidin‐4‐amine] the “antiplasmodial activity” value [1] was “moderate antiplasmodial activity”, the viability at 20 µM [1] was 24.1 ± 3.8% and the IC50 [1] was 18.7 ± 0.8 µM. For the same molecule, the IC50 (PfCDPK4) was 0.369 ± 0.138 µM and the viability at 48 h, 20 µM [2] was 79.8 ± 3.3%.

`CCOCCOc1ccc2cc(-c3cn(CC4CC4)c4ncnc(N)c34)ccc2c1` [2 c, 5‐[2‐(2‐Ethoxyethoxy)naphthalen‐6‐yl]‐7‐(cyclopropylmethyl)‐7H‐pyrrolo[2,3‐d]pyrimidin‐4‐amine] gave a viability at 20 µM [1] of 93.1 ± 1.4% and a viability at 48 h, 20 µM [2] of 73 ± 4.1%.

`COc1ccccc1-c1cn(Cc2ccccc2)c2ncnc(N)c12` [2 p, 7‐Benzyl‐5‐(2‐methoxyphenyl)‐7H‐pyrrolo[2,3‐d]pyrimidin‐4‐amine] gave a viability at 20 µM [1] of 72.4 ± 13.3% and a viability at 48 h, 20 µM [2] of 97 ± 12.5%.

For `COc1ccc(-c2cn(Cc3ccccc3)c3ncnc(N)c23)cc1OC` [2 q, 7‐Benzyl‐5‐(3,4‐dimethoxyphenyl)‐7H‐pyrrolo[2,3‐d]pyrimidin‐4‐amine], the viability at 20 µM [1] was 110 ± 4.2% and the viability at 48 h, 20 µM [2] was 95.4 ± 0.5%.
